# In the library only some 1.3% were active in any assay of this set; here they are far more common.
# TDP2 inh: blocks human TDP2 phosphodiesterase activity; recombinant TDP2, T5PNP hydrolysis, p-nitrophenol absorbance 415 nm; O95551; AID 720702; inhibition, % at 12.8 µM; hit rate 0.34% among 370,000;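 active = inhibition above the mean of all tested compounds plus 3 SD, set per campaign, cut at about 25% in these data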;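 also: 0% = DMSO with enzyme and 100% = buffer with substrate but no TDP2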
#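 System – recombinant human TDP2 · Quantity – TDP2 enzyme at 120 nM final · Doses – single concentration, 12.8 µM nominal, with 1% DMSO · Incubation – 2 h at 37 °C · Measured by – epi absorbance of p-nitrophenol freed from T5PNP by hydrolysis · Read-out – % inhibition relative to enzyme-containing and enzyme-free wells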
# CASP6 VEID inh: caspase-6 (human) enzyme inhibition | purified caspase-6, Z-VEID-R110 cleavage fluorescence | inhibition, % at 12.5 µM | hit rate 0.53% among 350,000 | AID 686996;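 active = mean inhibition across replicates at least about 35%, with every replicate also reaching that limit, limit read from the data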;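 also: 0% = median of neutral control wells and 100% = no fluorescence left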
# LEDGF integ inh: blocks HIV-1 LEDGF/p75-dependent DNA integration. TR-FRET IN-LEDGF/p75 DNA integration, Eu/Cy5. inhibition, % at 3.7 µM. hit rate 0.64% among 370,000. AID 743269;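 active = inhibition above the screen-wide mean plus 3 SD, cut at about 13% in these data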;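 also: signal is the Cy5 over europium emission ratio at 671 and 618 nm; 0% = plate median of compound wells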
# UCH37 DUB inh: blocks the human deubiquitinase UCH37; purified proteasome/UCH37, Ub-AMC cleavage fluorescence; Q9Y5K5; hit rate 0.33% among 330,000; inhibition, % (concentration not given with the values);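 active = mean inhibition over replicate wells above about 20%, limit read from the data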;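 also: 0% = compound-free wells with enzyme and 100% = wells lacking proteasome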
#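 assay system = human UCH37 enzyme supplied as purified proteasome complex | amount = proteasome at 0.15 nM in the dispensed enzyme solution | schedule = 30 min compound-proteasome preincubation then 25 min substrate reaction, room temperature | measured by = fluorescence, ex 355 nm, em 460 nm | benchmarks = no-proteasome wells (full inhibition) and compound-free wells (no inhibition)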
# NSD2 HMT inh: inhibitors of human histone methyltransferase NSD2 | hit rate 0.54% among 310,000 | inhibition, % at 12.5 µM | AID 743445 | NSD2 peptide methylation, AlphaScreen, 120 min | O96028; in the data active = inhibition above about 50%
# IN multimer act: counter-screen for LEDGF/p75 integration inhibitors: HIV-1 integrase multimerization activators. shares compounds with LEDGF integ inh. TR-FRET HIV-1 integrase multimerization, biochemical. activation, % at 7.7 µM. hit rate 17% among 2,000. AID 1053131; in the data active = activation above about 8.9%
# TR-FRET interf: optically interferes with TR-FRET readout in LEDGF counter-screen; shares compounds with LEDGF integ inh; TR-FRET optical interference counterscreen, HIV-1 IN multimerization; inhibition, % at 7.7 µM; 2,000 tested, under 10 active;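 active = inhibition above the mean over all tested compounds plus 3 SD, which no compound reached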;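 also: 0% = integrase with antibodies and DMSO and 100% = antibodies without integrase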
# LEDGF integ conf: LEDGF/p75-dependent HIV-1 integration inhibition, confirmation; shares compounds with LEDGF integ inh; TR-FRET LEDGF/p75-dependent HIV-1 integration, biochemical; inhibition, % at 3.7 µM; hit rate 36% among 2,000; in the data active = inhibition above about 14%
# The depositor's hits bear a star; nt = not tested or not shown.
SMILES,TDP2 inh,CASP6 VEID inh,LEDGF integ inh,UCH37 DUB inh,NSD2 HMT inh,IN multimer act,TR-FRET interf,LEDGF integ conf
CCN(CC)c1cc(Oc2ccccc2)ncn1,5,nt,47*,1,2,1,-5,-6
c1ccc(CNc2ccc(N3CCOCC3)cc2)cc1,10,-1,15*,-2,nt,2,-10,-6
C/C=C(\C)C(=O)Nc1cccc(C2=NOC3(C2)C[C@@H](C(N)=O)N(C(=O)/C(C)=C/C)C3)c1 (some centres not stated),5,4,-3,1,nt,nt,nt,nt
Cc1cccc(C)c1NC(=O)CNC(=O)Cc1c[nH]c2ccccc12,5,-3,-7,4,0,nt,nt,nt
COc1ccc(C(=O)OCC(=O)NC2CCCCCCC2)cc1OC,0,3,27*,2,-1,1,-5,2
Clc1ccc(CN2CCN(N=Cc3ccco3)CC2)cc1,nt,nt,nt,2,nt,nt,nt,nt
CCC(CC)NC(=O)Cc1ccc(S(=O)(=O)N2CCOCC2)s1,10,nt,16*,0,7,0,-1,6
CC(C)NC(=O)N(C)C[C@@H]1Oc2c(NS(=O)(=O)c3ccccc3)cccc2C(=O)N([C@H](C)CO)C[C@@H]1C,nt,0,nt,nt,nt,nt,nt,nt
Cn1nnnc1SCC(=O)N1CCN(c2ccc(Cl)cc2)CC1,7,nt,57*,2,-1,1,-3,2
COC(C(=O)NN=C(C)CC(=O)Nc1ccc(N(C)C)cc1)c1ccccc1 (configuration not stated),nt,nt,nt,-1,nt,nt,nt,nt
COC(=O)c1ccc(/C=N\N2CCN(Cc3ccc(C)cc3)CC2)cc1,-2,-7,1,nt,1,nt,nt,nt
O=C(CNc1ccc2ccccc2c1)NN=Cc1ccccn1,nt,nt,nt,-1,nt,nt,nt,nt
Cc1cc(C)nc(NN=Cc2ccccc2Cl)n1,nt,nt,nt,8,nt,nt,nt,nt
COc1ccc(CC(=O)O/N=C(\N)Cc2cccc3ccccc23)cc1,0,5,14*,2,4,-1,3,-1
Cc1ccc(-n2cccc2/C=C2/C(=N)N3C(=NC2=O)SN=C3S(C)(=O)=O)cc1,4,nt,3,-3,nt,nt,nt,nt
O=C(CSc1ncccn1)Nc1ncc(C(F)(F)F)cc1Cl,3,-2,82*,4,0,0,-1,4
CC(C)(C)NC(=O)NC(=O)COC(=O)c1c(F)cccc1Cl,4,2,-3,4,-2,nt,nt,nt
O=C(Nc1ncc2c(n1)CC(c1ccco1)CC2=O)c1ccco1 (configuration not stated),-9,21,13*,1,4,1,-4,0
NCCCCCC(=O)NN=Cc1coc2ccccc2c1=O,nt,nt,nt,-25,nt,nt,nt,nt
O=C(N/N=C/C=C/c1ccco1)c1cccnc1,-10,nt,27*,nt,7,3,-13,34*
CCc1cc(=O)oc2cc(C)c(CN3CCCC3)c(O)c12,-7,nt,35*,0,7,6,-30,40*
Cc1sc2nc(C)n(N=CN(C)C)c(=O)c2c1C,nt,nt,nt,-2,nt,nt,nt,nt
Cc1cc(C=NNC(=O)COc2cccc3cccnc23)c(C)n1-c1ccc(O)cc1,nt,nt,nt,1,nt,nt,nt,nt
COc1ccccc1NS(=O)(=O)c1ccc(N/N=C/c2ccccc2OCC(=O)O)c([N+](=O)[O-])c1,-4,12,-1,nt,nt,nt,nt,nt
Cc1csc(NN=Cc2ccc([N+](=O)[O-])cc2)n1,nt,nt,nt,3,nt,nt,nt,nt
SMILES,TDP2 inh,CASP6 VEID inh,LEDGF integ inh,UCH37 DUB inh,NSD2 HMT inh,IN multimer act,TR-FRET interf,LEDGF integ conf
COc1cc(-c2nnc3sc(C4CCCCC4)nn23)cc(OC)c1OC,nt,nt,nt,1,nt,nt,nt,nt
CCCCN1Cc2c(nc3cc(-c4ccco4)[nH]n3c2=O)C1=O,-16,44*,32*,nt,6,4,-14,8
O=c1[nH]c(/C=C\c2ccc(O)cc2)nc(O)c1[N+](=O)[O-],3,19,3,18,nt,nt,nt,nt
COc1cccc(NC(=O)c2cc(OC)c(OC)c(OC)c2Br)c1,11,0,14*,0,-3,1,-4,2
O=C1/C(=C\c2ccco2)NC(=S)N1c1ccccc1,-4,29,16*,6,6,0,-1,17*
CC(=NNC(=O)c1nn(C)c(C)c1Br)c1cccc(NC(=O)c2ccoc2C)c1,nt,nt,nt,-5,nt,nt,nt,nt
C(=Nc1ccc(N2CCOCC2)cc1)c1c[nH]c2ccccc12,15,20,23*,-2,21,-1,3,7
O=C(NN=Cc1ccc(F)cc1)c1cccc(NC(=O)c2ccccc2Cl)c1,nt,nt,nt,5,nt,nt,nt,nt
Cc1c(F)cccc1NC(=O)CCCCCC1NC(=O)NC1C (configuration not stated),5,-5,78*,2,nt,-1,5,89*
CCC/C(=C1/c2ccccc2C(=O)N1c1ccccc1)c1c(C)noc1C,15,-2,-3,nt,nt,nt,nt,nt
C=CCn1c(COc2ccccc2)nnc1SCC(=O)NN=Cc1cc(Cl)ccc1O,nt,nt,nt,1,nt,nt,nt,nt
COc1ccc(C=NNC(=O)CNC(=O)/C=C/c2ccccc2OC)cc1,nt,nt,nt,-10,nt,nt,nt,nt
O=C(O)/C(=C/c1ccco1)NC(=O)c1ccccc1,4,37*,27*,nt,5,-2,8,7
CCn1cc(C=NN=C2CCC3C4CCc5cc(O)ccc5C4CC[C@]23C)c(C)n1 (some centres not stated),nt,nt,nt,5,nt,nt,nt,nt
Cc1ccc2cccc(OCc3ccc(F)cc3)c2n1,4,1,-3,0,-2,nt,nt,nt
COc1ccc(C(=O)NC(=S)N(Cc2ccccc2)Cc2ccccc2)cc1,8,nt,15*,-2,0,1,-5,9
O=C(N/N=C/C=C/c1ccco1)c1cnccn1,-11,22,26*,nt,-3,3,-13,20*
Cc1ccc(CNC(=O)CN(Cc2cccs2)C(=O)C2(C)CC(=O)N=C3C=CC=CN32)cc1 (configuration not stated),6,2,0,-358,0,nt,nt,nt
O=C(CC1CC2CCC1C2)Nc1nc(-c2ccccn2)cs1 (configuration not stated),-17,5,16*,4,0,1,-5,-2
CCS(=O)(=O)N1CCC2(CC1)OCCN2S(=O)(=O)c1ccccc1,-1,-2,26*,nt,-1,-6,22,6
Fc1ccc(C=NNc2nnnn2-c2ccccc2)cc1,nt,nt,nt,6,nt,nt,nt,nt
O=C(COC(=O)Cc1ccsc1)NCc1ccccc1,1,nt,30*,2,-2,2,-8,-1
C[C@H]1CN([C@@H](C)CO)C(=O)CCCn2nncc2CO[C@@H]1CN(C)S(=O)(=O)c1ccc(Oc2ccccc2)nc1,-1,-6,26*,nt,nt,0,2,-13
C[C@@H](CN1C(=O)C(=O)NC[C@@H]1Cc1ccc(O)cc1)NC(=O)Cc1ccccc1,-9,0,1,1,nt,nt,nt,nt
